Laboratory results as given in ChEMBL document CHEMBL1955813, “Synthesis of new troglitazone derivatives: anti-proliferative activity in breast cancer cell lines and preliminary toxicological study” (Eur J Med Chem, 2012).

Key:
MDA-MB-231 = test: Antiproliferative activity hormone-independent human MDA-MB-231 cells after 24 hrs by luminescent cell viability assay; type: functional, cell-based; details: MDA-MB-231, 24 h
How it was run: (§1)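 Seeded at 8.10⁴ cells/well; after 24 h attachment, medium switched to 1% FCS with 2 mM L-glutamine and compounds added. MCF-7 grown in phenol red DMEM, MDA-MB-231 in L-15 (both 10% FCS, 37 °C). Exposure 24 h; controls 0.1% DMSO. Cells washed, trypsinized, quantified by CellTiter-Glo luminescence. Triplicate; IC50 = concentration halving viable cell number.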

[1] = Cytotoxicity against human hepatocytes assessed as cell viability at 100 uM after 90 mins by MTT assay relative to control; type: cell-based, Hepatocyte; details: read-out: Activity
How it was run: (§2)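 Cryopreserved primary human hepatocytes, 0.1 × 10⁶ cells/well in DMEM with gentamycin, insulin, 10 µM dexamethasone, 37 °C, 5% CO₂. Equilibrated 30 min with stirring at 900 rpm, then compound or DMSO (0.4%) added, 0.5–100 µM (7 levels), triplicate. After 90 min, MTT added for 30 min at 37 °C; formazan dissolved in DMSO, A595; viability as % of DMSO control.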

MCF7 = test: Antiproliferative activity hormone-dependent human MCF7 cells after 24 hrs by luminescent cell viability assay; type: functional, cell-based; details: MCF7, 24 h; how it was run: as §1
Hepatocyte = test: Cytotoxicity against human hepatocytes assessed as cell viability up to 50 uM after 90 mins by MTT assay; type: cell-based; details: 1.5 h; how it was run: as §2
[2] = Ratio of drug level in liver to plasma in rat; type: ADME, tissue-based; details: liver and plasma
[3] = Cmax in human at 600 mg/day; type: ADME, organism-based; design: dose 600 mg/day; details: plasma

SMILES	IC50 (MDA-MB-231) [µM]	viability at 1.5 h, 100 µM [1] [%]	IC50 (MCF7) [µM]	Activity (Hepatocyte)	Kp [2]	Cmax [3] [µM]
Cc1c(C)c2c(c(C)c1OC(=O)CCCCCCCNC(=O)CCCC[C@@H]1SC[C@@H]3NC(=O)N[C@@H]31)CCC(C)(COc1ccc(/C=C3\SC(=O)NC3=O)cc1)O2 (stereo partly drawn)	3.7	61	26	–	–	–
Cc1c(C)c2c(c(C)c1OC(=O)CCCC[C@@H]1SC[C@@H]3NC(=O)N[C@@H]31)CCC(C)(COc1ccc(/C=C3\SC(=O)NC3=O)cc1)O2 (mixture of isomers)	3.5	66	11.2	–	–	–
Cc1c(C)c2c(c(C)c1OC(=O)CCCC[C@@H]1SC[C@@H]3NC(=O)N[C@@H]31)CCC(C)(COc1ccc(CC3SC(=O)NC3=O)cc1)O2 (mixture of isomers)	6.5	50	15.9	–	–	–
Cc1c(C)c2c(c(C)c1OC(=O)OC(C)(C)C)CCC(C)(COc1ccc(/C=C3\SC(=O)NC3=O)cc1)O2 (racemic)	3.3	75	7.7	–	–	–
Cc1cc(C)c2c(c1C)OC(C)(COc1ccc(/C=C3\SC(=O)NC3=O)cc1)CC2 (racemic)	10.8	84	12.5	Non-toxic	–	–
Cc1c(C)c2c(c(C)c1OC(=O)CCCCCCCNC(=O)OC(C)(C)C)CCC(C)(COc1ccc(/C=C3\SC(=O)NC3=O)cc1)O2 (racemic)	3.2	79	13	Non-toxic	–	–
Cc1c(C)c2c(c(C)c1OC(=O)CCCCCCCN)CCC(C)(COc1ccc(/C=C3\SC(=O)NC3=O)cc1)O2 (racemic)	5	57	3.2	–	–	–
CC(=O)NCCNC(=O)CCC(=O)Oc1c(C)c(C)c2c(c1C)CCC(C)(COc1ccc(/C=C3\SC(=O)NC3=O)cc1)O2 (racemic)	> 25	75	> 50	–	–	–
Cc1c(C)c2c(c(C)c1OC(=O)OC(C)(C)C)CCC(C)(COc1ccc(CC3SC(=O)NC3=O)cc1)O2 (racemic)	3.8	47	11.2	–	–	–
Cc1cc(C)c2c(c1C)OC(C)(COc1ccc(CC3SC(=O)NC3=O)cc1)CC2 (racemic)	12.3	66	20	–	–	–
Cc1c(C)c2c(c(C)c1OC(=O)CCC(=O)O)CCC(C)(COc1ccc(CC3SC(=O)NC3=O)cc1)O2 (racemic)	> 25	76	> 50	–	–	–
Cc1c(C)c2c(c(C)c1O)CCC(C)(COc1ccc(/C=C3\SC(=O)NC3=O)cc1)O2 (racemic)	16.6	63	29.7	Non-toxic	–	–
Cc1c(C)c2c(c(C)c1OC(=O)CCC(=O)O)CCC(C)(COc1ccc(/C=C3\SC(=O)NC3=O)cc1)O2 (racemic)	> 25	54	> 50	–	–	–
Cc1c(C)c2c(c(C)c1O)CCC(C)(COc1ccc(CC3SC(=O)NC3=O)cc1)O2 (stereo not drawn) [TROGLITAZONE]	15.7	52	35.4	Non-toxic	10	6.3
